{"data": "Measurements gathered from unrelated publications", "FGFR3 G697C": "Fibroblast growth factor receptor 3 (FGFR3, Homo sapiens, UniProt P22607, G697C)", "FGFR3 K650E": "Fibroblast growth factor receptor 3 (FGFR3, Homo sapiens, UniProt P22607, K650E)", "FGFR3": "Fibroblast growth factor receptor 3 (FGFR3, Homo sapiens, UniProt P22607)"}
{"SMILES": "Nc1ncnc2occ(-c3ccc(NC(=O)Nc4cc(C(F)(F)F)ccc4F)cc3)c12", "target": "FGFR3 G697C", "effect on": "cell-free assay", "concentration": "20 µM", "quantity": "remaining signal", "result": "1.1%"}
{"SMILES": "COc1cc2ncnc(Nc3ccc(Oc4ccccc4)cc3C)c2cc1OC", "target": "FGFR3 K650E", "effect on": "enzyme activity", "mode": "inhibitor", "concentration": "1 µM", "quantity": "inhibition", "result": "0%"}
{"SMILES": "CC(C)CC(=O)N1CCc2nc(-c3ccc(Br)cc3)nc(N(C)Cc3ccccc3)c2C1", "target": "FGFR3", "effect on": "cell-free assay", "technique": "competition with immobilised ligand", "concentration": "0.1 µM", "quantity": "remaining binding", "result": "100%"}
{"SMILES": "C[C@H]1CCN(c2nccc(-c3cnn4ncccc34)n2)C1", "target": "FGFR3 G697C", "effect on": "binding", "concentration": "1 µM", "quantity": "remaining binding", "result": "83%"}
{"SMILES": "CNC(=O)Nc1ccc2c(c1)[C@@]1(CC2)OC(=O)N(CC(=O)N(Cc2ccc(F)cc2)[C@@H](C)C(F)(F)F)C1=O", "target": "FGFR3", "effect on": "cell-free assay", "technique": "competition with immobilised ligand", "concentration": "1 µM", "quantity": "remaining binding", "result": "92%"}
{"SMILES": "COc1cc2ncnc(Nc3ccc(Oc4ccccc4)c(C)c3C)c2cc1OC", "target": "FGFR3 K650E", "effect on": "enzyme activity", "mode": "inhibitor", "concentration": "1 µM", "quantity": "inhibition", "result": "3%"}
{"SMILES": "O=C(CSc1nc2nccnc2c(=O)n1CCc1ccccc1)Nc1nccs1", "target": "FGFR3", "effect on": "enzyme activity", "mode": "inhibitor", "concentration": "10 µM", "quantity": "inhibition", "result": "8%"}
{"SMILES": "CC(C)(C)c1nc2c(s1)c1nc(N)ncc1c1ccc(NS(=O)(=O)c3c(F)cccc3F)c(F)c12", "target": "FGFR3", "effect on": "enzyme activity", "mode": "inhibitor", "technique": "radiometric", "concentration": "1 µM", "quantity": "remaining activity", "result": "91%"}
{"SMILES": "CCC(=O)N[C@H]1CC[C@@H](C(=O)N(C)c2ccc(-c3nc4ccccc4o3)cc2)C1", "target": "FGFR3", "effect on": "cell-free assay", "technique": "competition with immobilised ligand", "concentration": "1 µM", "quantity": "remaining binding", "result": "98%"}
{"SMILES": "CCCS(=O)(=O)Nc1ccc(F)c(C(=O)c2c[nH]c3ncc(-c4ccc(Cl)cc4)cc23)c1F", "target": "FGFR3", "effect on": "enzyme activity", "mode": "inhibitor", "concentration": "1 µM", "quantity": "inhibition", "result": "< 10%"}
{"SMILES": "CNCc1ccc(-c2cc(-c3nc(-c4ccc(S(=O)(=O)C(C)C)cc4)cnc3N)on2)cc1", "target": "FGFR3", "effect on": "enzyme activity", "mode": "inhibitor", "concentration": "2 µM", "quantity": "inhibition", "result": "10%"}
{"SMILES": "CSc1nc(C)c(-c2ccnc(Nc3ccc(N4CCOCC4)cc3)c2)[nH]1", "target": "FGFR3", "effect on": "cell-free assay", "mode": "inhibitor", "concentration": "10 µM", "quantity": "inhibition", "result": "70.4%"}
{"SMILES": "C[C@@H]1CN(c2cc(-c3n[nH]c4ccc(OC5(C)CC5)cc34)ncn2)C[C@H](C)O1", "target": "FGFR3 G697C", "effect on": "cell-free assay", "technique": "competition with immobilised ligand", "concentration": "0.1 µM", "quantity": "remaining binding", "result": "86%"}
{"SMILES": "N#CCCc1ccc2c(c1)-c1[nH]c3ccc([N+](=O)[O-])cc3c1CC(=O)N2", "target": "FGFR3", "effect on": "cell-free assay", "concentration": "0.5 µM", "quantity": "remaining signal", "result": "90.3%"}
{"SMILES": "CN(C)c1ncc(F)c(-c2cnn3ncccc23)n1", "target": "FGFR3 G697C", "effect on": "binding", "concentration": "1 µM", "quantity": "remaining binding", "result": "100%"}
{"SMILES": "O=C(Nc1cnn(-c2csc(C(=O)NC3COC3)c2)c1)Nc1c(F)cccc1Cl", "target": "FGFR3", "effect on": "enzyme activity", "mode": "inhibitor", "concentration": "5 µM", "quantity": "remaining activity", "result": "92%"}
{"SMILES": "COc1ccnn2ncc(-c3ccnc(N(C)C)n3)c12", "target": "FGFR3 G697C", "effect on": "binding", "concentration": "1 µM", "quantity": "remaining binding", "result": "100%"}
{"SMILES": "CNc1cccc2cc(C(=O)Nc3ccc(C(=O)O)cc3)c(=O)[nH]c12", "target": "FGFR3", "effect on": "enzyme activity", "mode": "inhibitor", "concentration": "10 µM", "quantity": "inhibition", "result": "-1.1%"}
{"SMILES": "Cc1ccc(NC(=O)c2ccc(C)c(C(F)(F)F)c2)cc1C#Cc1nn(C2CCC(O)CC2)c2ncnc(N)c12 (stereo not shown)", "target": "FGFR3", "effect on": "cell-free assay", "concentration": "10 µM", "quantity": "remaining signal", "result": "3%"}
{"SMILES": "Cc1cnn2ncc(-c3ccnc(N(C)C)n3)c2c1", "target": "FGFR3 G697C", "effect on": "binding", "concentration": "1 µM", "quantity": "remaining binding", "result": "82%"}
{"SMILES": "O=C(O)[C@@H]1[C@@H](Cn2nnc3ccccc3c2=O)CC[C@H]1C(=O)c1ccc(OCCC2CCOCC2)cc1", "target": "FGFR3 G697C", "effect on": "cell-free assay", "technique": "competition with immobilised ligand", "concentration": "1 µM", "quantity": "remaining binding", "result": "92%"}
{"SMILES": "Cc1ccc(Nc2nccc(N(C)c3ccc4c(C)n(C)nc4c3)n2)cc1S(N)(=O)=O", "target": "FGFR3", "effect on": "enzyme activity", "mode": "inhibitor", "concentration": "10 µM", "quantity": "inhibition", "result": "99%"}
{"SMILES": "CN(C)c1ncnc(-c2ccc3nc(Nc4cc(CN5CCN(C(=O)CC(F)(F)F)CC5)ccn4)[nH]c3c2)c1Cl", "target": "FGFR3", "effect on": "cell-free assay", "technique": "competition with immobilised ligand", "concentration": "1 µM", "quantity": "remaining binding", "result": "100%"}
{"SMILES": "Cc1ccc(C(=O)Nc2ccc(CN3CCN(C)CC3)c(C(F)(F)F)c2)cc1C#Cc1cnc2cccnn12", "target": "FGFR3", "effect on": "cell-free assay", "concentration": "23.5 nM", "quantity": "remaining signal", "result": "62%"}
{"SMILES": "Cc1cnc(NC2CCOCC2)nc1-n1cnc(C(=O)NC(CN)c2cc(F)cc(Cl)c2)c1 (stereo not shown)", "target": "FGFR3", "effect on": "enzyme activity", "mode": "inhibitor", "technique": "radiometric", "concentration": "1 µM", "quantity": "remaining activity", "result": "100%"}
{"SMILES": "CN(CCCC(F)(F)F)c1nccc(-c2cnn3ncccc23)n1", "target": "FGFR3 G697C", "effect on": "binding", "concentration": "1 µM", "quantity": "remaining binding", "result": "86%"}
{"SMILES": "CC/C(=N\\NC(=O)NCc1cccc(O)c1)c1ccc(O)c(C)c1O", "target": "Fibroblast growth factor receptor 3 (FGFR3, Homo sapiens, UniProt P22607, K650M)", "effect on": "enzyme activity", "mode": "inhibitor", "concentration": "0.1 µM", "quantity": "inhibition", "result": "4.2%"}
{"SMILES": "Cc1c(NC(=O)c2cc(C(N)=O)nc3cc(F)ccc23)c(C(F)(F)F)nn1Cc1ccc(C(C)(C)C)cc1", "target": "FGFR3", "effect on": "cell-free assay", "technique": "competition with immobilised ligand", "concentration": "1 µM", "quantity": "remaining binding", "result": "92%"}
{"SMILES": "Cc1cc(NC(=O)c2cccc3cc(-c4cccc5[nH]nc(N)c45)ccc23)ccc1F", "target": "FGFR3", "effect on": "enzyme activity", "mode": "inhibitor", "concentration": "0.1 µM", "quantity": "activity vs control", "result": "98%"}
{"SMILES": "N[C@H]1CCN(c2nccc(-c3cnn4ncccc34)n2)C1", "target": "FGFR3", "effect on": "binding", "concentration": "1 µM", "quantity": "remaining binding", "result": "84%"}
{"SMILES": "O=C1NC(=O)c2cc(Nc3ccc(F)cc3)c(Nc3ccc(F)cc3)cc21", "target": "FGFR3", "effect on": "cell-free assay", "concentration": "0.5 µM", "quantity": "remaining signal", "result": "99.7%"}
{"SMILES": "CCCCN(CCCC)C(=O)CN1C[C@H](c2cc(OC)c3c(c2)OCO3)[C@@H](C(=O)O)[C@@H]1CC(C)(C)CCC", "target": "FGFR3", "effect on": "cell-free assay", "technique": "competition with immobilised ligand", "concentration": "1 µM", "quantity": "remaining binding", "result": "100%"}
{"SMILES": "COc1ccc(COc2ccc(Cc3cnc(N)nc3N)cc2OC)cc1", "target": "FGFR3", "effect on": "cell-free assay", "concentration": "0.5 µM", "quantity": "remaining signal", "result": "105%"}
{"SMILES": "CNC(=O)c1cc(Oc2ccc(NC(=O)Nc3ccc(Cl)c(C(F)(F)F)c3)cc2)ccn1", "target": "FGFR3", "effect on": "enzyme activity", "mode": "inhibitor", "concentration": "0.3 µM", "quantity": "inhibition", "result": "32%"}
